Structures can show the parent of a compound that is named as a salt.
What was measured:
MV4-11 = test: Antiproliferative activity against human MV4-11 cells after 72 hrs by MTT assay; assay type: functional, cell-based; conditions: MV4-11, 72 h
Procedure, shortened: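 Leukemia cells cultured in RPMI 1640 at 37 °C, 5% CO2. Plated at 1 × 10⁴ cells/well 24 h ahead, then 72 h with compound at 0.001–10 µg/mL. MTT (stock 5 mg/mL) added, formazan dissolved with a DMF/SDS lysing mixture for 24 h, OD read at 570 nm. IC50 vs untreated control; triplicates, 3–5 repeats.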

A549 [1] = test: Antiproliferative activity against human A549 cells after 72 hrs by SRB assay; assay type: functional, cell-based; conditions: A549, 72 h
Procedure, shortened: (§1)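 Cells grown in RPMI 1640+OptiMEM (50:50) with 2 mM L-glutamine and 5% FBS at 37 °C, 5% CO2. Plated at 1 × 10⁴ cells/well 24 h before treatment, then exposed 72 h to 0.001–10 µg/mL compound (from 1 mg/mL stock in DMSO/medium). TCA-fixed, stained with 0.4% SRB in 1% acetic acid, dye extracted with 10 mM Tris, read at 540 nm. IC50 vs untreated control; triplicates, 3–5 experiments.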

HCT-116 = test: Antiproliferative activity against human HCT116 cells after 72 hrs by SRB assay; assay type: functional, cell-based; conditions: HCT-116, 72 h; procedure, shortened: as §1
BALB/3T3 [2] = test: Antiproliferative activity against mouse BALB/3T3 cells after 72 hrs by SRB assay; assay type: cell-based; conditions: BALB/3T3, 72 h
Procedure, shortened: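 Mouse fibroblasts kept in Dulbecco's medium with 2 mM L-glutamine, 1.0 mM sodium pyruvate and 10% FBS at 37 °C, 5% CO2. Seeded at 1 × 10⁴ cells/well a day before dosing, then 72 h exposure to 0.001–10 µg/mL. SRB staining after TCA fixation, Tris extraction, OD 540 nm. IC50 relative to untreated cells; triplicate wells, 3–5 independent runs.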

BALB/3T3 [3] = test: Selectivity ratio of IC50 for mouse BALB/3T3 cells to IC50 for human HCT116 cells
A549 [4] = test: Selectivity ratio of IC50 for human A549 cells to IC50 for human HCT116 cells; assay type: functional
BALB/3T3 [5] = test: Selectivity ratio of IC50 for mouse BALB/3T3 cells to IC50 for human A549 cells
Nucleic Acid = test: Binding affinity to salmon fish sperm DNA assessed as hypochromic effect by UV-Vis absorption spectroscopic analysis at pH 7; assay type: nucleic-acid assay; conditions: Salmonidae
Procedure, shortened: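 UV–vis absorption titration in pH 7.0 phosphate buffer with 2.5% DMSO at 20 °C, 1 cm quartz cuvette. Compound held at 50 µmol/L with DNA added from 0 to 1.0 µmol/L. Binding assessed from absorbance change using a 1/ΔA versus 1/[DNA] plot.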

IC50 (MV4-11) [nM] | IC50 (A549 [1]) [nM] | IC50 (HCT-116) [nM] | K (Nucleic Acid) [×10⁵ L/mol] | Structure (SMILES) | IC50 (BALB/3T3 [2]) [nM] | Ratio IC50 (BALB/3T3 [3]) | Ratio IC50 (A549 [4]) | Ratio IC50 (BALB/3T3 [5])
680 |  |  |  | Cn1c2nc3ccccc3c-2c(NCCCCN)c2cc(Cl)ccc21 |  |  |  | 
530 |  |  |  | Cn1c2nc3ccccc3c-2c(NCCCO)c2cc(Cl)ccc21 |  |  |  | 
68 | 761 | 195 |  | Cn1c2nc3ccccc3c-2c(NCCCN)c2cc(Cl)ccc21 | 401 | 4 | 4 | 
102 | 407 | 155 |  | COc1ccc2c(c1)c(NCCCN)c1c3ccccc3nc-1n2C | 978 | 3 |  | 3
132 | 674 | 657 |  | COc1ccc2c(c1)c(NCCCCN)c1c3ccccc3nc-1n2C | 1620 |  |  | 
135 | 1010 | 278 |  | COc1ccc2c(c1)c(NCCCO)c1c3ccccc3nc-1n2C | 807 | 4 | 4 | 
95 | 785 | 178 |  | Cn1c2nc3ccccc3c-2c(NCCCCN)c2cc(F)ccc21 | 853 | 4 | 4 | 
3460 |  |  |  | CN(C)CCCNCc1c2c3ccccc3nc-2n(C)c2ccc(Cl)cc12 |  |  |  | 
91 | 579 | 209 |  | Cn1c2nc3ccccc3c-2c(NCCCCN)c2cc(Br)ccc21 | 742 | 3 |  | 3
780 |  |  |  | CCN(CC)CCCC(C)Nc1c2c3ccccc3nc-2n(C)c2ccc(Cl)cc12 (configuration not stated) |  |  |  | 
703 | 1590 | 989 |  | Cn1c2nc3ccccc3c-2c(NCCCO)c2cc(Br)ccc21 | 1200 |  |  | 
12 | 543 | 274 | 2.93 | Cn1c2nc3ccccc3c-2c(NCCCN)c2cc(Br)ccc21 | 869 | 3 |  | 3
721 |  |  |  | CCN(CC)CCCC(C)Nc1c2c3ccccc3nc-2n(C)c2ccccc12 (configuration not stated) |  |  |  | 
5250 |  |  |  | CCN(CC)CCCC(C)Nc1c2cc(Cl)ccc2nc2c1c1ccccc1n2C (configuration not stated) |  |  |  | 
578 |  |  |  | CCN(CC)CCCC(C)Nc1c2c3ccccc3nc-2n(C)c2ccc(Br)cc12 (configuration not stated) |  |  |  | 

Continued, compound first:

Structure (SMILES) | IC50 (MV4-11) [nM] | IC50 (A549 [1]) [nM] | IC50 (HCT-116) [nM] | K (Nucleic Acid) [×10⁵ L/mol] | IC50 (BALB/3T3 [2]) [nM] | Ratio IC50 (BALB/3T3 [3]) | Ratio IC50 (A549 [4]) | Ratio IC50 (BALB/3T3 [5])
CN1CCCN(c2c3c4ccccc4nc-3n(C)c3ccccc23)CC1 | 7170 |  |  |  |  |  |  | 
Cn1c2nc3ccccc3c-2c(N2CCOCC2)c2ccccc21 | 164 | 1510 | 1800 |  | 1610 |  |  | 
Cn1c2ccccc2c2c(N3CCOCC3)c3cc(Cl)ccc3nc21 | > 25000 |  |  |  |  |  |  | 
Cn1c2nc3ccccc3c-2c(Cl)c2ccccc21 [11-CHLORONEOCRYPTOLEPINE] | 1310 |  |  |  |  |  |  | 
COc1cccc2c1C(=O)c1c(O)c3c(c(O)c1C2=O)C[C@@](O)(C(=O)CO)C[C@@H]3O[C@H]1C[C@H](N)[C@H](O)[C@H](C)O1 [DOXORUBICIN HYDROCHLORIDE] | 6 | 329 | 390 |  | 1080 |  |  | 
Cn1c2ccccc2c2c(NCCN)c3cc(Cl)ccc3nc21 | 456 | 8280 | 6990 |  | 10400 |  |  | 
Cn1c2nc3ccccc3c-2c(NCCCO)c2ccccc21 | 170 | 973 | 714 |  | 635 |  |  | 
Cn1c2ccccc2c2c(NCCc3c[nH]c4ccccc34)c3cc(Cl)ccc3nc21 | 18800 |  |  |  |  |  |  | 
Cn1c2nc3ccccc3c-2c(Cl)c2cc(Br)ccc21 | 810 |  |  |  |  |  |  | 
Cn1c2ccccc2c2c(NCCCN)c3cc(Cl)ccc3nc21 | 800 | 7380 | 4490 | 3.28 | 9800 |  |  | 
Cn1c2nc3ccccc3c-2c(NCCCN)c2ccccc21 | 66 | 205 | 302 |  | 884 | 3 |  | 3
CN1CCCN(c2c3c4ccccc4nc-3n(C)c3ccc(Cl)cc23)CC1 | 106 | 7390 | 1750 |  | 6410 | 4 | 4 | 
Cn1c2nc3ccccc3c-2c(NCCc2c[nH]c3ccccc23)c2cc(Cl)ccc21 | 447 |  |  |  |  |  |  | 
CN1CCCN(c2c3cc(Cl)ccc3nc3c2c2ccccc2n3C)CC1 | 773 | 11200 | 8000 |  | > 25000 |  |  | 
Cn1c2ccccc2c2c(NCCCO)c3cc(Cl)ccc3nc21 | 6210 |  |  |  |  |  |  | 
CN1CCCN(c2c3c4ccccc4nc-3n(C)c3ccc(Br)cc23)CC1 | 737 | 4540 | 1160 |  | 7600 |  |  | 
CN(C)CCNc1c2cc(Cl)ccc2nc2c1c1ccccc1n2C | 2830 |  |  |  |  |  |  | 
Cn1c2ccccc2c2c(NCCCCN)c3cc(Cl)ccc3nc21 | 669 | 6090 | 5500 |  | 9010 |  |  | 
CN1CCCN(Cc2c3c4ccccc4nc-3n(C)c3ccc(Cl)cc23)CC1 | 3440 |  |  |  |  |  |  | 
Cn1c2nc3ccccc3c-2c(NCCCCN)c2ccccc21 | 100 | 911 | 669 |  | 936 |  |  | 
COc1ccc2c(c1)c(Cl)c1c3ccccc3nc-1n2C | 1210 |  |  |  |  |  |  | 
Cn1c2nc3ccccc3c-2c(NCCc2c[nH]c3ccccc23)c2ccccc21 | 871 |  |  |  |  |  |  | 

— ChEMBL document CHEMBL2057078, “Synthesis and in vitro antiproliferative activity of new 11-aminoalkylamino-substituted 5H- and 6H-indolo[2,3-b]quinolines; structure-activity relationships of neocryptolepines and 6-methyl congeners” (Bioorg Med Chem, 2012)
